Myeloid diff 2: induction of myeloid progenitor differentiation, primary screen, cell-based, flow cytometry, MLPCN library; ER-HoxA9 myeloid progenitors, lysozyme-GFP differentiation; calls only at 10 µM; actives 1% (n = 360,000);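 active means normalized GFP-positive differentiation at or above the plate's own cutoff, the solvent-only control mean plus 3 SD; inconclusive means no clear call, values can overlap the other calls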;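 further: cells exposed to compound for four days before flow analysis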
Xi reactivation: activators of inactive X chromosome reactivation, primary screen, imaging, XiGFP fibroblasts, GFP high-content imaging, set 2 | actives 0.055% (n = 360,000) | XiGFP mouse fibroblasts, % GFP-positive cells imaging, 3 d; cells co-treated with 5-aza-dC sensitizer; scaled so ellipticine positive control = 100% | activation, % at 7.58 µM | AID 743238, 2013;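 active means mean normalized replicate activation at least 10% and every replicate at or above 10%; inconclusive means only one of the two criteria met; inactive means mean below 10% and not all replicates reach 10%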;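 further: 0% = median of on-plate neutral control wells and 100% = ellipticine 6 µM median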
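assay system = SV40-immortalized XiGFP fibroblast cells, line 68-5-11 | buffer or medium = DMEM plus 5-aza-dC sensitizer | doses = single-point pinned compound dosing | times = 3-day compound exposure, then 15 min fixation at room temperature | benchmarks = positive control ellipticine, 6 µM final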
ABCB6 inh 2: ABCB6 transporter inhibitors, primary screen, K562-ABCB6 cells, flow cytometry, MLPCN library | K562-ABCB6 porphyrin accumulation, 1 h; stronger effect = lower value | ATP-binding cassette sub-family B member 6 (Homo sapiens), Q9NP58 | fluorescence ratio to DMSO, % at 10 µM | actives 0.19% (n = 360,000);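 active means fluorescence ratio to DMSO below 75%, the collection mean minus 3 SD; inconclusive means too few cells collected in the well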;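 further: signal is porphyrin accumulated inside mitochondria; 100% equals median channel fluorescence of DMSO control wells; lower ratio means ABCB6 inhibition with less porphyrin fluorescence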
Target sequence (Q9NP58 whole entry, looked up): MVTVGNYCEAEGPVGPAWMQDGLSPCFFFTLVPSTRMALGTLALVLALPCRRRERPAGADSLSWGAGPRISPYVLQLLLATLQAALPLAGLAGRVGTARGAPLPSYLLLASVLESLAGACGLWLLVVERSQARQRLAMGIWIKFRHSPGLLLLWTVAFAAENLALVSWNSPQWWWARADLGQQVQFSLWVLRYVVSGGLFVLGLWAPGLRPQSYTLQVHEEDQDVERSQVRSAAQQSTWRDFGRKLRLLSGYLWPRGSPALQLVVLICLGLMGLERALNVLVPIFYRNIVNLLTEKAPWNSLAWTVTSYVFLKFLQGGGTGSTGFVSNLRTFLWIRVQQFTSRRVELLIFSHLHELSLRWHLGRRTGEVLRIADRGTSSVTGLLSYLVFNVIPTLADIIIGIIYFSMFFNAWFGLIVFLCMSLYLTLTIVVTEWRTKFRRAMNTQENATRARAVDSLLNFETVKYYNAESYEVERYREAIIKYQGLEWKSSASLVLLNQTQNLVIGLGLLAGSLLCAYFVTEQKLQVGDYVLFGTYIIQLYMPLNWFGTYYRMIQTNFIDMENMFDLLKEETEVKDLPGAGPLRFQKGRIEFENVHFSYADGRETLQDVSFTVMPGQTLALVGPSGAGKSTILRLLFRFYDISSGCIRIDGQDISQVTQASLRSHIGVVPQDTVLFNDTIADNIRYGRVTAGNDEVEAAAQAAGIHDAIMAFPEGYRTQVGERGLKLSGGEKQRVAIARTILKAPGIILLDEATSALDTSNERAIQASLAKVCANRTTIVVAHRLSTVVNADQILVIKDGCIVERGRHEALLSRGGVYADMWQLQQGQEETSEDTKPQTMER
The depositor's hits bear a star; i = inactive; ? = inconclusive; / = not tested or not shown; + = active, no number; ! = repeats disagree. The entries come from a sample that favours hits as a whole.

SMILES	Myeloid diff 2	Xi reactivation	ABCB6 inh 2
Cc1sc2nc3ccc(NCc4ccco4)nn3c(=O)c2c1C	+	/	104
CCN(C(=O)COC(=O)c1c(C)nn(-c2ccccc2)c1C)C1CCS(=O)(=O)C1 (stereo not given)	i	0	92
CCN(CC)c1ccc(/C=C(\C#N)C(N)=O)cc1	i	0	99
Oc1ccccc1-c1nnc(COc2ccc(Cl)cc2Cl)o1	+	0	96
COCC(C)OC(=O)C(C#N)c1nc2ccccc2nc1N1CCN(Cc2ccccc2)CC1 (stereo not given)	i	/	121
O=C1OC(c2ccc(O)cc2)(c2ccc(O)cc2)c2ccccc21	i	0	78
Cc1cc(N2CCCC2)ccc1/C=N/n1cnnc1	+	/	98
O=C(NC1CCCC1)[C@H]1[C@H](CO)[C@H]2Cn3c(ccc(-c4ccccc4)c3=O)[C@@H]1N2CCc1ccccc1	/	1	/
COc1ccc(CN(C)C[C@H]2Oc3ccc(NC(=O)Cc4ccccc4)cc3CC(=O)N([C@H](C)CO)C[C@H]2C)cc1	/	0	/
C[C@@H]1CN([C@H](C)CO)C(=O)c2cc(NC(=O)c3ccncc3)ccc2O[C@H]1CN(C)Cc1ccccc1	/	0	/
COc1ccc(CN2C[C@@H](C)[C@H](OC)CN(C)C(=O)c3ccc(NC(=O)C4CC4)cc3OC[C@H]2C)cc1	/	0	/
O=C1NN(c2ccccc2)C(=O)/C1=C/c1ccc(-c2ccc(C(=O)O)cc2)o1	i	0	99
Cc1ccc(C(=O)NC(=S)/C=C2\N(C)c3ccccc3C2(C)C)cc1	+	0	i
COc1ccc([C@H]2CC(=O)C=C(c3cc(OC)ccc3OC)C2)cc1	+	0	99
O=C(CN1CCOCC1)NCC[C@H]1CC[C@H](NS(=O)(=O)c2ccc(Cl)cc2)[C@H](CO)O1	/	0	/
COc1ccc(NC(=O)N(C)C[C@H]2OCc3cnnn3CCCC(=O)N([C@@H](C)CO)C[C@@H]2C)c(OC)c1	/	0	/
COc1ccc2c3c(n(C)c2c1)[C@@H](CO)N(C(=O)c1ccccc1)CC31CN(CC2CC2)C1	/	0	/
CS(=O)(=O)N1CCN(c2ccc(C(=O)NC34CC5CC(CC(C5)C3)C4)cc2[N+](=O)[O-])CC1	i	0	90
CCCCNC(=O)c1cc2c(=O)n3cccc(C)c3nc2n(Cc2ccccc2)c1=N	+	/	88
CN1/C(=C/C=C(C#N)C#N)C(C)(C)c2ccccc21	i	25*	111
Nc1c(C(=O)c2ccc(Cl)cc2)sc2nsc(SCCN3CCOCC3)c12	+	0	195
COCC(=O)Nc1ccc2c(c1)C(=O)N(C)C[C@@H](OC)[C@H](C)CN(C(=O)c1cnccn1)[C@@H](C)CO2	/	1	/
CCN1CCN(c2nc3ccccc3nc2C(C#N)C(=O)OC2CCCCC2)CC1 (stereo not given)	i	/	100
Cc1cc(/C=N/n2cnnc2)c(C)n1-c1ccc(OCc2ccc(Cl)cc2Cl)cc1	i	/	88
N#Cc1ccc(-c2cccnc2)nc1SCC(=O)Nc1sc2c(c1C#N)CCC2	i	/	99
SMILES	Myeloid diff 2	Xi reactivation	ABCB6 inh 2
COc1ccc(-c2nc3n(c(=O)c2C#N)CCCS3)cc1	i	/	103
CC(C)(C)c1ccc(O)c(N=Cc2cc(Br)ccc2O)c1	i	0	91
CCCOc1cccc(C2C(C(=O)c3ccco3)=C(O)C(=O)N2c2nnc(C)s2)c1 (stereo not given)	/	0	99
COc1cccc(-c2ccc(NC(=O)C3CCCN(Cc4cnn(C)c4C)C3)cc2)c1 (stereo not given)	?	0	95
COc1ccc(OC)c(S(=O)(=O)NCc2ccccc2)c1	i	/	68*
Cc1csc(=O)n1CC(=O)OCC(=O)NNC(=O)c1ccccc1	i	0	97
CC(C)(C)c1ccc(C(=O)NCCC(=O)N2CCCC2)cc1	i	0	101
CCN(CC)CCn1c(=O)n(-c2ccc(Cl)cc2)c(=O)c2c3c(sc21)CN(C)CC3	+	0	102
CCOc1ccc(C(=O)NCC(c2cccs2)N2CCOCC2)cc1 (stereo not given)	i	0	94
C[C@H]1CN([C@@H](C)CO)C(=O)c2cccc(NC(=O)C3CC3)c2O[C@@H]1CN(C)C(=O)Nc1ccc(F)cc1	/	0	/
Cc1ccc(-n2c(O)c(C=Nc3ccccc3-c3n[nH]c(=S)[nH]c3=O)c3ccccc3c2=O)c(C)c1	i	1	97
COCCN1C(=O)/C(=C/c2ccc(N3CCCC3)cc2)SC1=S	+	0	i
O=C(CSc1nnnn1-c1ccccc1)NCc1cccs1	+	/	90
COC(=O)[C@@H](NC(=O)N1CCN(c2cccc(C(F)(F)F)c2)CC1)C(C)C	i	/	95
CC1CCN(c2ccc3nnc(CCC(=O)N4CCN(c5ccc(F)cc5)CC4)n3n2)CC1	?	0	96
COc1ccc(NC(=O)N(C)C[C@@H]2Oc3c(NS(=O)(=O)c4ccc(C)cc4)cccc3C(=O)N([C@@H](C)CO)C[C@H]2C)cc1	/	-1	/
CN1\C(=C/C=C/C=C/C=[N+](C)C)C(C)(C)c2ccccc21	+	0	i
O=C(/C=C/c1ccc(-c2ccccc2[N+](=O)[O-])o1)c1ccc(Br)cc1	i	/	105
COc1cccc(/C=N/NC(=O)c2c(-c3ccccc3)noc2C)c1O	+	/	94
CC(=O)N(C)C[C@H]1[C@H](c2ccc(-c3ccccc3F)cc2)[C@@H](CO)N1C(C)=O	/	0	/
COC(=O)c1ccc2c(=O)n(-c3ccc(OC)cc3)c(=S)[nH]c2c1	+	1	i
COc1ccc(S(=O)(=O)N2CCC(C)CC2)cc1OC	i	0	99
O=C(O)c1cc(-c2ccc3ccccc3c2)nc2ccc(F)cc12	+	0	118
CCNC(=O)Nc1ccc2c(c1)C(=O)N(C)[C@H]1CC[C@@H](CC(=O)NCc3ccccc3F)O[C@@H]1CO2	/	0	/
O=C(NC12CC3CC(CC(C3)C1)C2)c1ccc(N2CCNCC2)c([N+](=O)[O-])c1	+	0	88
O=C(CN1CCOCC1)NCC12CC3CC(CC(C3)C1)C2	+	/	100
Cc1ccc2c(c1)c(/C=C/c1cc[n+](C)cc1)c(C)n2C	?	106*	/
O=C(NCCn1cc(SCc2ccc(F)cc2)c2ccccc21)c1ccccc1F	+	/	94
O=C(NCC(c1ccco1)N1CCN(c2ccc(F)cc2)CC1)c1ccc2c(c1)OCO2 (stereo not given)	i	0	102
